Results: ChEMBL document CHEMBL1129929, “Analogues of methotrexate in rheumatoid arthritis. 1. Effects of 10-deazaaminopterin analogues on type II collagen-induced arthritis in mice” (J Med Chem, 1997)

Tests used:
[1] = test system: Mus musculus; experiment: Incidence of disease(mouse type II collagen arthritis) was scored as the percentage of animals within each experimental group that exhibited joint or limb inflammation on day 37 at intraperitoneal of dose 12 mg/kg; type: functional
Method in brief: (§1)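 DBA/1 mice were immunized with bovine type II collagen (modified Courtenay method), with a collagen booster on day 21. Compounds were given ip starting 2 days before the first collagen challenge and every 2 days thereafter. Incidence was the percentage of animals per group with joint or limb inflammation, scored on days 23, 30, 37 and 44.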

[2] = test system: Mus musculus; experiment: Incidence of disease(mouse type II collagen arthritis) was scored as the percentage of animals within each experimental group that exhibited joint or limb inflammation on day 44 at intraperitoneal of dose 1.25 mg/kg; type: functional; method in brief: as §1
[3] = test system: Mus musculus; experiment: Tested for antiinflammatory activity on mouse type II collagen arthritis as Paw swelling* of all animals in each group on day 30 at intraperitoneal dose of 5 mg/kg; type: functional
Method in brief: (§2)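 DBA/1 mice immunized with bovine type II collagen (Courtenay method, modified), antigen booster at day 21. Compounds given ip from 2 days before the first collagen challenge, then every 2 days. Hind paw dimensions (mm) measured for both limbs of all animals, expressed as mean ± SD. Eight mice per dose; untreated controls pooled from four experiments (48 animals).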

[4] = test system: Mus musculus; experiment: Tested for antiinflammatory activity on mouse type II collagen arthritis as Paw swelling* of all animals in each group on day 30 at intraperitoneal dose of 1.25 mg/kg; type: functional; method in brief: as §2
[5] = test system: Mus musculus; experiment: Incidence of disease(mouse type II collagen arthritis) was scored as the percentage of animals within each experimental group that exhibited joint or limb inflammation on day 23 at intraperitoneal of dose 12 mg/kg; type: functional; method in brief: as §1
[6] = test system: Mus musculus; experiment: Incidence of disease(mouse type II collagen arthritis) was scored as the percentage of animals within each experimental group that exhibited joint or limb inflammation on day 44 at intraperitoneal of dose 12 mg/kg; type: functional; method in brief: as §1
[7] = test system: Mus musculus; experiment: Tested for antiinflammatory activity on mouse type II collagen arthritis as Paw swelling* of all animals in each group on day 23 at intraperitoneal dose of 5 mg/kg; type: functional; method in brief: as §2
[8] = test system: Mus musculus; experiment: Incidence of disease(mouse type II collagen arthritis) was scored as the percentage of animals within each experimental group that exhibited joint or limb inflammation on day 30 at intraperitoneal of dose 1.25 mg/kg; type: functional; method in brief: as §1
[9] = test system: Mus musculus; experiment: Tested for antiinflammatory activity on mouse type II collagen arthritis as Paw swelling* of all animals in each group on day 37 at intraperitoneal dose of 12 mg/kg; type: functional; method in brief: as §2
[10] = test system: Mus musculus; experiment: Tested for antiinflammatory activity on mouse type II collagen arthritis as Paw swelling* of all animals in each group on day 30 at intraperitoneal dose of 2.25 mg/kg; type: functional; method in brief: as §2
[11] = test system: Mus musculus; experiment: Tested for antiinflammatory activity on mouse type II collagen arthritis as Paw swelling* of all animals in each group on day 44 at intraperitoneal dose of 5 mg/kg; type: functional; method in brief: as §2
[12] = test system: Mus musculus; experiment: Incidence of disease(mouse type II collagen arthritis) was scored as the percentage of animals within each experimental group that exhibited joint or limb inflammation on day 44 at intraperitoneal of dose 2.5 mg/kg; type: functional; method in brief: as §1
[13] = test system: Mus musculus; experiment: Tested for antiinflammatory activity on mouse type II collagen arthritis as Paw swelling* of all animals in each group on day 30 at intraperitoneal dose of 12 mg/kg; type: functional; method in brief: as §2
[14] = test system: L1210; experiment: Concentration required to inhibit the growth of L1210 cells; type: functional, cell-based; settings: Mus musculus
[15] = test system: Mus musculus; experiment: Incidence of disease(mouse type II collagen arthritis) was scored as the percentage of animals within each experimental group that exhibited joint or limb inflammation on day 23 at intraperitoneal dose of 2.5 mg/kg; type: functional; method in brief: as §1
[16] = test system: Mus musculus; experiment: Incidence of disease(mouse type II collagen arthritis) was scored as the percentage of animals within each experimental group that exhibited joint or limb inflammation on day 44 at intraperitoneal of dose 5 mg/kg; type: functional; method in brief: as §1
[17] = test system: Mus musculus; experiment: Incidence of disease(mouse type II collagen arthritis) was scored as the percentage of animals within each experimental group that exhibited joint or limb inflammation on day 37 at intraperitoneal of dose 5 mg/kg; type: functional; method in brief: as §1
[18] = test system: Mus musculus; experiment: Incidence of disease(mouse type II collagen arthritis) was scored as the percentage of animals within each experimental group that exhibited joint or limb inflammation on day 23 at intraperitoneal dose of 1.25 mg/kg; type: functional; method in brief: as §1
[19] = test system: Mus musculus; experiment: Tested for antiinflammatory activity on mouse type II collagen arthritis as Paw swelling* of all animals in each group on day 23 at intraperitoneal dose of 2.25 mg/kg; type: functional; method in brief: as §2
[20] = test system: Mus musculus; experiment: Tested for antiinflammatory activity on mouse type II collagen arthritis as Paw swelling* of all animals in each group onn day 44 at intraperitoneal dose of 2.25 mg/kg; type: functional; method in brief: as §2
[21] = test system: Mus musculus; experiment: Tested for antiinflammatory activity on mouse type II collagen arthritis as Paw swelling* of all animals in each group on day 23 at intraperitoneal dose of 12 mg/kg; type: functional; method in brief: as §2
[22] = test system: Mus musculus; experiment: Incidence of disease(mouse type II collagen arthritis) was scored as the percentage of animals within each experimental group that exhibited joint or limb inflammation on day 30 at intraperitoneal of dose 5 mg/kg; type: functional; method in brief: as §1
[23] = test system: Mus musculus; experiment: Incidence of disease(mouse type II collagen arthritis) was scored as the percentage of animals within each experimental group that exhibited joint or limb inflammation on day 30 at intraperitoneal of dose 12 mg/kg; type: functional; method in brief: as §1
[24] = test system: Mus musculus; experiment: Incidence of disease(mouse type II collagen arthritis) was scored as the percentage of animals within each experimental group that exhibited joint or limb inflammation on day 37 at intraperitoneal of dose 2.5 mg/kg; type: functional; method in brief: as §1
[25] = test system: Mus musculus; experiment: Tested for antiinflammatory activity on mouse type II collagen arthritis as Paw swelling* of all animals in each group on day 37 at intraperitoneal dose of 5 mg/kg; type: functional; method in brief: as §2
[26] = test system: Mus musculus; experiment: Tested for antiinflammatory activity on mouse type II collagen arthritis as Paw swelling* of all animals in each group on day 23 at intraperitoneal dose of 1.25 mg/kg; type: functional; method in brief: as §2
[27] = test system: Mus musculus; experiment: Tested for antiinflammatory activity on mouse type II collagen arthritis as Paw swelling* of all animals in each group on day 44 at intraperitoneal dose of 12 mg/kg; type: functional; method in brief: as §2
[28] = test system: Mus musculus; experiment: Incidence of disease(mouse type II collagen arthritis) was scored as the percentage of animals within each experimental group that exhibited joint or limb inflammation on day 23 at intraperitoneal dose of 5 mg/kg; type: functional; method in brief: as §1
[29] = test system: Mus musculus; experiment: Incidence of disease(mouse type II collagen arthritis) was scored as the percentage of animals within each experimental group that exhibited joint or limb inflammation on day 37 at intraperitoneal of dose 1.25 mg/kg; type: functional; method in brief: as §1
[30] = Concentration required to inhibit the growth of chang liver cells; type: functional; settings: Homo sapiens
[31] = test system: Mus musculus; experiment: Incidence of disease(mouse type II collagen arthritis) was scored as the percentage of animals within each experimental group that exhibited joint or limb inflammation on day 30 at intraperitoneal of dose 2.5 mg/kg; type: functional; method in brief: as §1
[32] = test system: Mus musculus; experiment: Tested for antiinflammatory activity on mouse type II collagen arthritis as Paw swelling* of all animals in each group on day 37 at intraperitoneal dose of 2.25 mg/kg; type: functional; method in brief: as §2

CCC(Cc1cnc2nc(N)nc(N)c2n1)c1ccc(C(=O)NC(CCC(=O)O)C(=O)O)cn1 (configuration not stated)
Animals [1]: 88% | Animals [2]: 100% | Paw swelling [3]: 2.32 mm | Paw swelling [4]: 2.24 mm | Animals [5]: 12% | Animals [6]: 100% | Paw swelling [7]: 2.15 mm | Animals [8]: 38% | Paw swelling [9]: 2.59 mm | Paw swelling [10]: 2.18 mm | Paw swelling [11]: 3.09 mm | Animals [12]: 75% | Paw swelling [13]: 2.2 mm | IC50 [14]: 268 nM | Animals [15]: 0% | Animals [16]: 88% | Animals [17]: 75% | Animals [18]: 12% | Paw swelling [19]: 2.15 mm | Paw swelling [20]: 2.75 mm | Paw swelling [21]: 2.21 mm | Animals [22]: 63% | Animals [23]: 25% | Animals [24]: 75% | Paw swelling [25]: 2.56 mm | Paw swelling [26]: 2.17 mm | Paw swelling [27]: 2.86 mm | Animals [28]: 12% | Animals [29]: 75% | IC50 [30]: 35 nM | Animals [31]: 25% | Paw swelling [32]: 2.75 mm
